Measured values published in ChEMBL document CHEMBL1154229 (Bioorg Med Chem Lett, 2009).

What was measured:
[1] = biological target: T1, Bifunctional epoxide hydrolase 2 (Rattus norvegicus, UniProt P80299); experiment: Inhibition of rat soluble epoxide hydrolase
T1 sequence (P80299 whole entry): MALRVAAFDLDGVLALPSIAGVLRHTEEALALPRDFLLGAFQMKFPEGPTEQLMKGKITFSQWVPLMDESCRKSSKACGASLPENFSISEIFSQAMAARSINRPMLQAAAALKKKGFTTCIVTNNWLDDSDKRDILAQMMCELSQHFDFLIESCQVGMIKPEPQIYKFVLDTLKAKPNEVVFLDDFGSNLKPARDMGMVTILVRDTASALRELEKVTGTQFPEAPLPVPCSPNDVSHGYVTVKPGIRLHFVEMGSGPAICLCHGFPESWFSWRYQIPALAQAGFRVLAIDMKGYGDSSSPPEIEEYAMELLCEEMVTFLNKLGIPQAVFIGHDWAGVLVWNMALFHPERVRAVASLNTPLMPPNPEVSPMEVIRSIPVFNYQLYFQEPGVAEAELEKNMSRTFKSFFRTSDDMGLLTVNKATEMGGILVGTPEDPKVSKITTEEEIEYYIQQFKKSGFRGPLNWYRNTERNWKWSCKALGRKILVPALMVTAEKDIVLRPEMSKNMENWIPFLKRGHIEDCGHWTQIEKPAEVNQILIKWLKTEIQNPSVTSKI

[2] = biological target: T2, Bifunctional epoxide hydrolase 2 (Homo sapiens, UniProt P34913); experiment: Inhibition of human soluble epoxide hydrolase in HEK293 cells assessed as DHET production; format: cell-based
T2 sequence (P34913 whole entry): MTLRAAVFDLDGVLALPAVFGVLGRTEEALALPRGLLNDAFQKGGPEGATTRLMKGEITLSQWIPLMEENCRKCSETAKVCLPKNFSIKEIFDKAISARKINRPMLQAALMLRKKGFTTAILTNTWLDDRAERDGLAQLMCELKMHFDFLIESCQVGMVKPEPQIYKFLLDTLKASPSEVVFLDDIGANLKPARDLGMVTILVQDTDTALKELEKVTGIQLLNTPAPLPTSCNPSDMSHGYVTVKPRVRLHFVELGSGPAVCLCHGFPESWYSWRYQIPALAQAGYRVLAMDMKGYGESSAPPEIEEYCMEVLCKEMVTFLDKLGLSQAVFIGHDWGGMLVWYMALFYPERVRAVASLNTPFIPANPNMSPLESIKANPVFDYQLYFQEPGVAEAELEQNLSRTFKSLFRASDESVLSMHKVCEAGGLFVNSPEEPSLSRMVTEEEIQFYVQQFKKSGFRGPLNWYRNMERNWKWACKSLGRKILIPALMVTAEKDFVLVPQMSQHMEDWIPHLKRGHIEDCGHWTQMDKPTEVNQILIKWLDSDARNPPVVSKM
In short: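 Whole-cell 14,15-DHET production assay in HEK293 cells, run with or without 10% human serum. Values come from one or two experiments, each in triplicate, with repeats within 20%.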

Epoxide hydrolase 1 = biological target: T3, Epoxide hydrolase 1 (Homo sapiens, UniProt P07099); experiment: Inhibition of human microsomal epoxide hydrolase
T3 sequence (P07099 whole entry): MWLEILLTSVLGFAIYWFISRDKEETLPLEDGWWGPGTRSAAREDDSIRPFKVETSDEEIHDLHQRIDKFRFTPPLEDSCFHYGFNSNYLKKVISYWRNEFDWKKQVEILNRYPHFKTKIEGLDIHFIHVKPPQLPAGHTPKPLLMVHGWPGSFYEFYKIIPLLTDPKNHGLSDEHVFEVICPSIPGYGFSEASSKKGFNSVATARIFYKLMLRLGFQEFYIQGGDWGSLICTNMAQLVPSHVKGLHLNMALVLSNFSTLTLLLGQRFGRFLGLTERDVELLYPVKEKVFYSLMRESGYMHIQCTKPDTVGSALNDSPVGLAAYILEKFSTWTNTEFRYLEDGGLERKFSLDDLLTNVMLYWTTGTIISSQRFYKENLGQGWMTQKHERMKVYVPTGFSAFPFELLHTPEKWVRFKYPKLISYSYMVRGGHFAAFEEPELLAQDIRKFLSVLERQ
In short: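 Human mEH used as the counterscreen enzyme. Values come from one or two experiments, each in triplicate, with repeats within 20%.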

Cytochrome P450 2C9 = Cytochrome P450 2C9 (Homo sapiens, UniProt P11712); experiment: Inhibition of CYP2C9; format: ADME
Cytochrome P450 2C9, sequence (P11712 whole entry): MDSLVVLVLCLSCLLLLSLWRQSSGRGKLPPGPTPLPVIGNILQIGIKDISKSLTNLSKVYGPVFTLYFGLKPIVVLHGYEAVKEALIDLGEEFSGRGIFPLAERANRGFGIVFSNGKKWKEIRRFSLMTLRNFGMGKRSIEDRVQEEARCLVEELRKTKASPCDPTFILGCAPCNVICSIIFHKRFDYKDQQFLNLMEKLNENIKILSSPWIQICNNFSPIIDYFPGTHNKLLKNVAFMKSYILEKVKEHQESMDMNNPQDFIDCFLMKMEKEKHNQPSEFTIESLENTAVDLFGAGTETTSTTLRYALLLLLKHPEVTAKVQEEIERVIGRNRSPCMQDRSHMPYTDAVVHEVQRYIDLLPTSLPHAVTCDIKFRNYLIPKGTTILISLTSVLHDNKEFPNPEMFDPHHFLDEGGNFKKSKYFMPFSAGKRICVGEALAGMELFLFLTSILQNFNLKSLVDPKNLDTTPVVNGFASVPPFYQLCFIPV

Cytochrome P450 2D6 = Cytochrome P450 2D6 (Homo sapiens, UniProt P10635); experiment: (§1) Inhibition of CYP2D6; format: ADME
Cytochrome P450 2D6, sequence (P10635 whole entry): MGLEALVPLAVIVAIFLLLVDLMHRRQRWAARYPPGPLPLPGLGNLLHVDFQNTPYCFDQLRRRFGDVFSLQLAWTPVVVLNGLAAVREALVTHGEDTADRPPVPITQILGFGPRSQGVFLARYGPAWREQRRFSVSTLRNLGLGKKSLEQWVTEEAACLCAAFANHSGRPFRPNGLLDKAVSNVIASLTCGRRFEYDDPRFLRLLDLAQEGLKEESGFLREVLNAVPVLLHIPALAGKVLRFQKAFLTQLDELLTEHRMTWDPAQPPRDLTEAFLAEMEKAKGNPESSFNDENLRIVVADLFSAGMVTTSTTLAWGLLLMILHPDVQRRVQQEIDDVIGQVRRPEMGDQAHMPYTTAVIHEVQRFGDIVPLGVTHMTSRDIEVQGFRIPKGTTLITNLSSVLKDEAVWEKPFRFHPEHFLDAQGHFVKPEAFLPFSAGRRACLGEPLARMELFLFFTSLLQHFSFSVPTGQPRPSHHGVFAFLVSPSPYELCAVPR

Cytochrome P450 3A4 = Cytochrome P450 3A4 (Homo sapiens, UniProt P08684); experiment: Inhibition of CYP3A4; format: ADME
Cytochrome P450 3A4, sequence (P08684 whole entry): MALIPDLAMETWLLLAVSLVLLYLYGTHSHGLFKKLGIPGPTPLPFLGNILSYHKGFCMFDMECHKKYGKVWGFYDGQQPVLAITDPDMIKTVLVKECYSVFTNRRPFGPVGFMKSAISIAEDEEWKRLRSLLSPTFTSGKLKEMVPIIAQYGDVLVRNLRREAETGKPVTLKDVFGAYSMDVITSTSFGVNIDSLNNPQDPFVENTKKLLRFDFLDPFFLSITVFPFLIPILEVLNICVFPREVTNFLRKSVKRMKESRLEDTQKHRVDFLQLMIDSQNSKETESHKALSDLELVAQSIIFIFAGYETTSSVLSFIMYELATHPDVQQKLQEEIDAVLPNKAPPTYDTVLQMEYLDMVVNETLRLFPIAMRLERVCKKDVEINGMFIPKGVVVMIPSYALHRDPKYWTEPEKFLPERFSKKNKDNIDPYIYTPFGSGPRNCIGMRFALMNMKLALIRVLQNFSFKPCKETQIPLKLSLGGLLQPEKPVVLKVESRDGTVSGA

[3] = Inhibition of potassium channel IKr
[4] = biological target: Sodium channel protein type 5 subunit alpha (Homo sapiens, UniProt Q14524); experiment: Inhibition of Nav1.5 channel
Sodium channel protein type 5 subunit alpha, sequence (Q14524 whole entry): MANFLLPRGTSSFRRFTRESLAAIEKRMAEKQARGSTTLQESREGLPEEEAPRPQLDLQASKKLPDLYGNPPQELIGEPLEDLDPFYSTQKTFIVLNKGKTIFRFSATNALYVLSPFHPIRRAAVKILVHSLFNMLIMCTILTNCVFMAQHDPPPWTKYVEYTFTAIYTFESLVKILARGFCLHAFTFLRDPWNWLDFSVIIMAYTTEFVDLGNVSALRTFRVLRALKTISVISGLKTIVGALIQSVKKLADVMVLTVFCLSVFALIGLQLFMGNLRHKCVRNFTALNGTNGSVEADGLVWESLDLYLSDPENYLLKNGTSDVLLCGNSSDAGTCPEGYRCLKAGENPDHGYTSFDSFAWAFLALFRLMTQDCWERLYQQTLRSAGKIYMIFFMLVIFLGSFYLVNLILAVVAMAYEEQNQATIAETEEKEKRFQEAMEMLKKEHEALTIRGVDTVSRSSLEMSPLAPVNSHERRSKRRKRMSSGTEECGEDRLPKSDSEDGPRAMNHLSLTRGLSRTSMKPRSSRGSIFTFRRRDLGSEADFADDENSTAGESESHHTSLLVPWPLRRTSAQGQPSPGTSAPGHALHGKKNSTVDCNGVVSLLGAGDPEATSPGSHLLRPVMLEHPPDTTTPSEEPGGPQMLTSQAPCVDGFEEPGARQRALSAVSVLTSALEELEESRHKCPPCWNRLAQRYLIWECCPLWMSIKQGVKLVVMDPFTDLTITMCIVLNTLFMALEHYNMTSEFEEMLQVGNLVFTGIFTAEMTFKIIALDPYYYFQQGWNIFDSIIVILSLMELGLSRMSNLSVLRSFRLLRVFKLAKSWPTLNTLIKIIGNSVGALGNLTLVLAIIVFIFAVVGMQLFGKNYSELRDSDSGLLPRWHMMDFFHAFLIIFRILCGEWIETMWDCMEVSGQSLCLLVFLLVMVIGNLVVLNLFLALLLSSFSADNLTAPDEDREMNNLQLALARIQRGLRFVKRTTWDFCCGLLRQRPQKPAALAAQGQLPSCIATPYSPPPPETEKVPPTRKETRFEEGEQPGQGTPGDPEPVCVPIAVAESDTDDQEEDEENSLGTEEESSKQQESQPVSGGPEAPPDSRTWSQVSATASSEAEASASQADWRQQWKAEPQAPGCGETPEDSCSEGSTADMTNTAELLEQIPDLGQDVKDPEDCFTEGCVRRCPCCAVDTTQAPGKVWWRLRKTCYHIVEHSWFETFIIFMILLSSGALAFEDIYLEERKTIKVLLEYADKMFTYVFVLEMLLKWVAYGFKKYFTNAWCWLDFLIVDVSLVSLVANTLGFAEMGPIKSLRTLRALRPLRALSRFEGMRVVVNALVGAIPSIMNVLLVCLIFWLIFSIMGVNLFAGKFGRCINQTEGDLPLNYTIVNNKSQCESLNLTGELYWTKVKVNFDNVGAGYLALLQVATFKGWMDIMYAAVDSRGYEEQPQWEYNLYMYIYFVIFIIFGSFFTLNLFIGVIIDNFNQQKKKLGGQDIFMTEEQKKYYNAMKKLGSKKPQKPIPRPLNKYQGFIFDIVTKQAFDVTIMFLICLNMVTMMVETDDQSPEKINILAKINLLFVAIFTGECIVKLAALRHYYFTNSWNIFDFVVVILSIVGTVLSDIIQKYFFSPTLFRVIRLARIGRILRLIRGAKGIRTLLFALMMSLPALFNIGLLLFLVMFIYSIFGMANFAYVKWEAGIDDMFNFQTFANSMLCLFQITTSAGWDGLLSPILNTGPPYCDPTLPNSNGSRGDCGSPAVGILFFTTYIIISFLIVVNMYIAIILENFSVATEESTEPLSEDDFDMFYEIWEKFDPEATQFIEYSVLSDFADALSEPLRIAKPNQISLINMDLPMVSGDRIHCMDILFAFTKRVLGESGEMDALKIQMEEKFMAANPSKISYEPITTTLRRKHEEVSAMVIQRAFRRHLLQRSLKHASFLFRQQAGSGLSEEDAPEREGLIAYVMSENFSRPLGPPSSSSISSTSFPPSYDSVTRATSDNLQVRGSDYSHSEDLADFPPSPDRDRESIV

L-type calcium channel = experiment: Inhibition of calcium channel diltiazem binding site
[5] = biological target: T2, Bifunctional epoxide hydrolase 2; experiment: Inhibition of human soluble epoxide hydrolase
CYP2D6 = CYP2D6 (Homo sapiens, UniProt P10635); experiment: as §1; format: ADME
CYP2D6, sequence (P10635 whole entry): as the sequence (P10635 whole entry) above

[6] = Bioavailability in rat at 1 mg/kg, iv and 2 mg/kg, po; format: ADME, organism-based; conditions: in vivo
In short: (§2)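 Rats dosed IV at 1 mg/kg (n = 2) and PO at 2 mg/kg (n = 3). Blood drug levels measured by LC/MS/MS after protein precipitation with acetonitrile.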

[7] = Clearance in rat at 1 mg/kg, iv and 2 mg/kg, po; format: ADME, organism-based; conditions: in vivo; in short: as §2
[8] = Volume of distribution at steady state in rat at 1 mg/kg, iv and 2 mg/kg, po; format: ADME, organism-based; conditions: in vivo, read-out: Vdss; in short: as §2
[9] = Half life in rat at 1 mg/kg, iv and 2 mg/kg, po; format: ADME, organism-based; conditions: in vivo; in short: as §2

Compound	IC50 [1] [µM]	IC50 [2] [µM]	IC50 (Epoxide hydrolase 1) [µM]	IC50 (Cytochrome P450 2C9) [µM]	IC50 (Cytochrome P450 2D6) [µM]	IC50 (Cytochrome P450 3A4) [µM]	IC50 [3] [µM]	IC50 [4] [µM]	IC50 (L-type calcium channel) [µM]	IC50 [5] [µM]	IC50 (CYP2D6) [µM]	bioavailability [6] [%]	clearance [7] [mL/min/kg]	Vd [8] [L/kg]	half-life [9] [h]
N#CCCC1(c2ccccc2)CCCN(C(=O)Nc2ccc(Cl)cc2)C1 (stereo not given)	0.016	< 0.001	> 100	> 10	> 10	> 10	10	> 10	7	–	–	–	–	–	–
CN(C)CCC1(c2ccccc2)CCCN(C(=O)Nc2ccc(Cl)cc2)C1 (stereo not given)	0.119	0.0013	> 100	> 10	–	< 10	0.3	> 10	0.1	0.012	< 10	52	59	1.4	0.66
O=C(Nc1ccc(Cl)cc1)N1CCCC(CCc2nn[nH]n2)(c2ccccc2)C1 (stereo not given)	0.059	< 0.001	> 100	> 10	10	< 10	3	> 10	–	0.005	–	0.17	124	1.4	0.39
NC(=O)CCC1(c2ccccc2)CCCN(C(=O)Nc2ccc(Cl)cc2)C1 (stereo not given)	0.026	< 0.001	> 100	> 10	> 10	> 10	7	–	–	–	–	13	116	0.88	4.4
O=C(O)CCCCC1(c2ccccc2)CCCN(C(=O)Nc2ccc(Cl)cc2)C1 (stereo not given)	0.12	< 0.001	> 100	> 10	> 10	> 10	> 30	> 10	> 30	0.005	–	–	–	–	–
CC1(c2ccccc2)CCCN(C(=O)NCc2ccc(-c3ccc4[nH]ccc4c3)cc2)C1 (stereo not given)	0.006	0.003	14	< 10	10	> 10	0.8	> 10	1	–	–	–	–	–	–
O=C(O)CCCC1(c2ccccc2)CCCN(C(=O)Nc2ccc(Cl)cc2)C1 (stereo not given)	0.176	0.006	> 100	> 10	> 10	> 10	> 30	> 10	> 30	–	–	–	–	–	–
CC1(c2ccccc2)CCCN(C(=O)NCc2ccc(-c3ccccn3)cc2)C1 (stereo not given)	0.003	< 0.001	47	< 10	10	< 10	4	> 10	0.5	0.001	–	–	–	–	–
CC1(c2ccccc2)CCCN(C(=O)NCc2ccc(Cl)cc2Cl)C1 (stereo not given)	0.003	–	–	> 10	–	< 10	20	< 10	2	< 0.001	< 10	–	–	–	–
O=C(O)CCC1(c2ccccc2)CCCN(C(=O)Nc2ccc(Cl)cc2)C1 (stereo in doubt; 2b)	0.076	0.004	> 100	> 10	> 10	> 10	> 30	> 10	> 30	–	–	84	4	0.8	3.2
CC1(c2ccccc2)CCCN(C(=O)Nc2ccc(Cl)cc2)C1 (stereo not given)	0.005	< 0.001	> 100	> 10	> 10	< 10	12	> 10	1.7	0.001	–	13	43	12	3.9
